Measured values taken from ChEMBL document CHEMBL1240394, “Antibacterial activity of N-pentylpantothenamide is due to inhibition of coenzyme a synthesis” (2010).
Activity calls are given as the source filed them. No cut-off for these calls is given here.

Tests used:
Escherichia coli [1] = assay: Inhibition of coenzyme A synthesis in acpH null mutant containing Escherichia coli JT6 transformed with pBAD24 plasmid expressing CoaD gene assessed as decrease in acetyl CoA level at 100 ug/ml after 90 mins by HPLC relative to untreated control; type: functional, organism-based
Escherichia coli [2] = assay: Antibacterial activity against Escherichia coli JT13 deficient in acpH gene assessed as microbial growth inhibition
Escherichia coli [3] = assay: Inhibition of coenzyme A synthesis in acpH null mutant containing Escherichia coli JT6 transformed with pBAD24 plasmid expressing CoaE gene assessed as decrease in acetyl CoA level at 100 ug/ml after 90 mins by HPLC relative to untreated control; type: functional, organism-based
Escherichia coli [4] = assay: Inhibition of coenzyme A synthesis in acpH null mutant containing Escherichia coli JT6 transformed with pBAD24 plasmid expressing CoaBC gene assessed as decrease in acetyl CoA level at 100 ug/ml after 90 mins by HPLC relative to untreated control; type: functional, organism-based
Escherichia coli [5] = assay: Antibacterial activity against Escherichia coli JT6 assessed as microbial growth inhibition
Escherichia coli [6] = assay: Induction of holo-ACP accumulation in Escherichia coli JT6 pJT5 plasmid expressing AcpH at 100 ug/ml after 3 hrs by Western blotting; type: functional, organism-based
Method in brief: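 JT6 cells carrying pJT5 (AcpH under arabinose control), with empty pBAD322 as the vector control, treated with 100 μg/ml N5-Pan. At 3 h, crude cell extracts were run on conformationally sensitive gel electrophoresis. Proteins were electroblotted and probed by Western blot with anti-ACP antibody.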

Escherichia coli [7] = assay: Inhibition of coenzyme A synthesis in acpH null mutant containing Escherichia coli JT6 transformed with pBAD24 plasmid expressing CoaA gene assessed as decrease in acetyl CoA level at 100 ug/ml after 90 mins by HPLC relative to untreated control; type: functional, organism-based
Escherichia coli [8] = assay: Antibacterial activity against acpH null mutant containing Escherichia coli JT6 transformed with pJT5 expressing AcpH assessed as microbial growth inhibition; type: functional, organism-based
Escherichia coli [9] = assay: Inhibition of coenzyme A synthesis in Escherichia coli JT7 carrying panD deletion assessed as decrease in acetyl CoA level at 100 ug/ml after 90 mins by HPLC relative to untreated control; type: functional
Method in brief: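 The culture was split, one half given 100 μg/ml N5-Pan, and both incubated a further 90 min. CoA pools were extracted and analysed by reverse-phase C18 HPLC with internal standards.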

Escherichia coli [10] = assay: Induction of ethyldethia-ACP accumulation in Escherichia coli JT6 at 200 ug/ml by gel electrophoresis; type: functional, organism-based
Method in brief: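 Exponentially growing E. coli JT6 (UB1005 tolC::Tn10, lacking the outer membrane efflux exit duct) in M9 minimal medium with 0.4% glycerol and 0.1% vitamin-free Casamino Acids. Culture supplemented with 200 μg/ml N5-Pan. ACP species resolved by conformationally sensitive gel electrophoresis.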

CCCCCNC(=O)CCNC(=O)[C@H](O)C(C)(C)CO
inhibition (Escherichia coli [1]): Active
growth inhibition (GI) (Escherichia coli [2]): Active
inhibition (Escherichia coli [3]): Active
inhibition (Escherichia coli [4]): Active
growth inhibition (GI) (Escherichia coli [5]): Active
Activity (Escherichia coli [6]): Active
inhibition (Escherichia coli [7]): Active
growth inhibition (GI) (Escherichia coli [8]): inactive
fold change (FC) (Escherichia coli [9]): >10
Activity (Escherichia coli [10]): Active
